Experiment [1] deals with Radical scavenging activity. The experiment in a line: Antioxidant activity assessed as DPPH radical scavenging activity. It is filed as functional. Put shortly: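 Test sample in EtOH mixed with 0.1 M HOAc–NaOAc buffer (pH 5.5) and DPPH in EtOH (800 µM stock). Reacted 30 min at room temperature in microplate wells; absorbance read at 517 nm. Value reported as SC50 (50% scavenging concentration).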
(DPPH is a stable violet radical that fades when it is reduced.)

Experiment [2] can be described thus: Antioxidant activity assessed as superoxide anion radical scavenging activity. It is filed as functional. An outline of the steps:
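Superoxide generated by xanthine–xanthine oxidase in 0.05 M Na2CO3 (pH 10.2) with xanthine, EDTA, BSA and nitroblue tetrazolium (stocks 3 mM, 3 mM, 1.5 mg/mL, 0.75 mM); reaction started with xanthine oxidase (0.1 mg/mL stock). Incubated 20 min at 25 °C, stopped with CuCl2, absorbance at 560 nm; IC50 reported.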

Take `O=C1C=C2O[C@H](c3ccc(O)c(O)c3)[C@@H](O)[C@@H]3c4c(O)cc(O)cc4[C@H](C23)[C@H](c2ccc(O)c(O)c2)C1` (stereo partly specified): in experiment [1], the SC50 is 3.83 µM.

Consider `O=C1c2c(O)cc(O)cc2O[C@H](c2ccc(O)c(O)c2)[C@H]1O` [(+)-TAXIFOLIN], for which the IC50 in experiment [2] stood at 1410 nM. In addition, in experiment [1], the SC50 is 10.4 µM. On to `Oc1cc(O)c2c(c1)O[C@H](c1ccc(O)c(O)c1)[C@@H](O)C2` [CIANIDANOL], for which the half-inhibitory concentration (IC50) in experiment [2] stood at 2310 nM. For the same compound, the SC50 in experiment [1] worked out at 11.4 µM.

In the case of `O=C(O)/C=C/c1ccc(O)cc1` [COUMARIC ACID], the IC50 in experiment [2] is 104000 nM. The SC50 in experiment [1] is 117 µM. For the compound `COc1cc([C@@H]2Oc3c(OC)cc(CCCO)cc3[C@H]2CO)ccc1O` [DIHYDRODEHYDRODICONIFERYL ALCOHOL], the IC50 in experiment [2] was found to be 344000 nM. Also, the SC50 in experiment [1] came out at 69.1 µM. The corresponding values for `O=C(O)c1cc(O)c(O)c(O)c1` [GALLIC ACID] are 530 nM and 8.08 µM. Turning to `COc1cc([C@H]2c3cc(O)c(OC)cc3C[C@@H](CO)[C@@H]2CO)ccc1O` [ISOLARICIRESINOL], in experiment [2], the 50% inhibitory concentration (IC50) is 70700 nM. Moreover, the SC50 in experiment [1] was found to be 13.7 µM.

With `Oc1cc(O)cc([C@@H]2c3c(cc(O)c4c3O[C@H](c3ccc(O)c(O)c3)[C@@H](O)C4)O[C@H]2c2ccc(O)c(O)c2)c1` [JEZONOCINOL A], in experiment [2], the IC50 was 2030 nM. Moreover, the SC50 in experiment [1] was 9.92 µM. On to `Oc1cc(O)cc([C@H]2c3c(cc(O)c4c3O[C@H](c3ccc(O)c(O)c3)[C@@H](O)C4)O[C@@H]2c2ccc(O)c(O)c2)c1` [JEZONOCINOL B], for which the 50% inhibitory concentration (IC50) in experiment [2] was determined as 1800 nM. Besides, the SC50 in experiment [1] worked out at 11.8 µM. For `O=Cc1ccc(O)c(O)c1` [PROTOCATECHUALDEHYDE], the IC50 in experiment [2] was found to be 25300 nM. Further, in experiment [1], the SC50 was 12.2 µM.

As for `O=C(O)c1ccc(O)c(O)c1` [PROTOCATECHUIC ACID], the half-inhibitory concentration (IC50) in experiment [2] came out at 3310 nM. Further, the SC50 in experiment [1] is 17.3 µM.

For orientation: IC50 means the concentration that inhibits the measured activity by half.

The record behind these values is ChEMBL document CHEMBL1141315, “Structures and radical-scavenging activities of phenolic constituents from the bark of Picea jezoensis var. jezoensis” (J Nat Prod, 2007).
